In paper PMC7591087 (Drug Design, Development and Therapy, 2020):
Where two headings read alike, the source gives them in different places.

Tests used:
[1] = Steady-state pharmacokinetics; format: in vivo; details: human, plasma, oral
Method in brief: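 Crossover design in healthy males: 5 mg, 30 mg, or both test compounds orally once daily for 7 days, fasted, with 7-day washouts. A validated LC-MS/MS assay measured parent drugs and metabolites, and steady-state Tmax was taken directly from observed data. Analysis covered 34 completers.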

[2] = Safety and tolerability assessment; format: in vivo, human
Method in brief: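 Healthy males in a randomized, open-label, six-sequence, three-period crossover took one test compound at 5 mg, another at 30 mg, or both together, orally once daily for 7 days with 150 mL water while fasted, with 7-day washouts. Investigators monitored vital signs, physical exam, clinical labs, 12-lead ECG and adverse events, coding events with MedDRA 19.0. Analysis covered 35 subjects dosed at least once.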

[3] = repeated once-daily administrations in healthy subjects, NCT00961025; cited from earlier work
CYP enzymes = details: in vitro studies; cited from earlier work
[4] = once-daily oral administration; cited from earlier work
CYP enzyme = details: in vivo; cited from earlier work
[5] = number of subjects who reported ADRs (the number of ADRs), N=35

| Tmax ([1]; 5 mg) | Tmax [1] | Tmax ([1]; 30 mg) | SMILES | ADR: Diarrhoea [2, 5] | ADR: Dyspepsia [2, 5] | ADR: Headache [2, 5] | ADR: Lip blister [2, 5] | ADR: Muscle twitching [2, 5] | ADR: Musculoskeletal stiffness [2, 5] | ADR: Oropharyngeal swelling [2, 5] | ADR: Vomiting [2, 5] | terminal half-life (t1/2) [3] | time to reach a maximum plasma concentration (Tmax) [3] | induction or inhibition of CYP enzymes (CYP enzymes) | number of AEs reported ([2]; all adverse events after each treatment, 35 subjects) | ADR: Amylase increased [2, 5] | Tmax [4] | CYP enzyme induction or inhibition (CYP enzyme) |
| --- | --- | --- | --- | --- | --- | --- | --- | --- | --- | --- | --- | --- | --- | --- | --- | --- | --- | --- |
| 4.5 h |  |  | CC(C)(C)OC[C@@H]1C(=O)NCCN1C(=O)C[C@H](N)Cc1cc(F)c(F)cc1F [Evogliptin] | 1 (1) | 1 (1) | 1 (1) | 1 (1) | 1 (1) | 1 (1) | 1 (1) | 1 (1) | 33 to 39 h | 4 to 5 h | does not induce or inhibit CYP enzymes |  |  |  |  |
|  | 3 h | 2 h | CCc1ccc(CCOc2ccc(CC3SC(=O)NC3=O)cc2)nc1 (stereo not drawn) [Pioglitazone] |  |  |  |  |  |  |  |  |  |  |  | 3 AEs | 1 (1) | about 2 hours | No clinically significant CYP enzyme induction or inhibition |
